Measurements taken from ChEMBL document CHEMBL2046318, “Synthesis and biological evaluation of novel flavonols as potential anti-prostate cancer agents” (Eur J Med Chem, 2012).

What was measured:
CWR22R [1] = assay: Antiproliferative activity against human 22Rv1 cells incubated up to 144 hrs by Coulter particle count and size analyzer; format: functional, cell-based; conditions: 22Rv1, 144 h
In short: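 22rv1 cells in RPMI 1640 with 10% FBS were seeded at 5 × 10^3 per well, left to adhere overnight, then exposed to agents in DMSO (final DMSO <0.1%) for up to 144 h. Cells were trypsinised and counted on a Coulter counter. Cell number as % of DMSO control was plotted against log concentration at 144 h, and the IC50 was taken from the straight-line fit. Mean of 3–6 experiments.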

CWR22R [2] = assay: Inhibition of androgen receptor expression in human 22Rv1 cells assessed as AR protein level at 10 uM after 72 hrs by densitometry relative to untreated control; format: functional; set-up: scale not given: the % may be the effect or the level left
In short: (§1)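 22rv1 cells were seeded at 2 × 10^5 per well, left to adhere overnight, then treated for 72 h at 10 or 20 µM. Cells were lysed in NP-40/deoxycholate/SDS buffer with protease and phosphatase inhibitors. 15 µg protein was run on SDS-PAGE and blotted, then probed with AR, PSA and actin antisera and an HRP secondary. Bands were quantified by densitometry as % of vehicle control, mean of 3–5 replicates with SD.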

CWR22R [3] = assay: Inhibition of androgen receptor expression in human 22Rv1 cells assessed as AR protein level at 20 uM after 72 hrs by densitometry relative to untreated control; format: functional; set-up: scale not given: the % may be the effect or the level left; in short: as §1
CWR22R [4] = assay: Inhibition of prostate specific antigen expression in human 22Rv1 cells assessed as PSA protein level at 10 uM after 72 hrs by densitometry relative to untreated control; format: functional; set-up: scale not given: the % may be the effect or the level left; in short: as §1
CWR22R [5] = assay: Inhibition of prostate specific antigen expression in human 22Rv1 cells assessed as PSA protein level at 20 uM after 72 hrs by densitometry relative to untreated control; format: functional; set-up: scale not given: the % may be the effect or the level left; in short: as §1
CWR22R [6] = assay: Growth inhibition of human 22Rv1 cells at 0.1 uM incubated up to 144 hrs by Coulter particle count and size analyzer; format: functional; conditions: 22Rv1, 144 h, read-out: GI
CWR22R [7] = assay: Growth inhibition of human 22Rv1 cells at 0.01 uM incubated up to 144 hrs by Coulter particle count and size analyzer; format: functional; conditions: 22Rv1, 144 h, read-out: GI
CWR22R [8] = assay: Growth inhibition of human 22Rv1 cells at 50 uM incubated up to 144 hrs by Coulter particle count and size analyzer; format: functional; conditions: 22Rv1, 144 h, read-out: GI

SMILES | IC50 (CWR22R [1]) | Activity (CWR22R [2]) | Activity (CWR22R [3]) | Activity (CWR22R [4]) | Activity (CWR22R [5]) | inhibition of growth at 0.1 µM (CWR22R [6]) | inhibition of growth at 0.01 µM (CWR22R [7]) | inhibition of growth at 50 µM (CWR22R [8])
COc1cccc(-c2oc3ccccc3c(=O)c2O)c1 | 5.3 µM | 64% | 23% | 27% | 13% | – | – | –
O=c1c(O)c(-c2ccc(O)c(O)c2)oc2cc(F)ccc12 | 9.2 µM | 108% | 59% | 21% | 18% | – | – | –
O=c1c(O)c(-c2ccccc2)oc2ccccc12 [FLAVONOL] | 14.9 µM | 100% | 92% | 124% | 80% | – | – | –
O=c1c(O)c(-c2cc(O)c(O)c(O)c2)oc2cc(F)ccc12 | 11.6 µM | 100% | 94% | 111% | 106% | – | – | –
O=c1c(O)c(-c2cc(O)c(O)c(O)c2)oc2cc(O)ccc12 [ROBINETIN] | 7.1 µM | 84% | 102% | 69% | 111% | – | – | –
O=c1c(O)c(-c2cc(O)c(O)c(O)c2)oc2cc(F)cc(F)c12 | 6.3 µM | 118% | 90% | 134% | 132% | – | – | –
O=c1c(O)c(-c2ccc(O)c(O)c2)oc2cc(O)cc(O)c12 [QUERCETIN] | 15.5 µM | 114% | 120% | 40% | 31% | – | – | –
COc1cc(-c2oc3ccccc3c(=O)c2O)cc(OC)c1OC | 3.1 µM | 96% | 62% | 21% | 23% | – | – | –
COc1cc(-c2oc3ccccc3c(=O)c2OC)cc(OC)c1OC | 2.6 µM | 94% | 80% | 167% | 149% | – | – | –
O=c1c(O)c(-c2ccc(O)cc2)oc2cc(O)ccc12 [RESOKAEMPFEROL] | 30.2 µM | 141% | 125% | 47% | 39% | – | – | –
COc1cc(-c2oc3cc(F)ccc3c(=O)c2O)cc(OC)c1OC | 4 µM | 112% | 75% | 37% | 22% | – | – | –
COc1cc(-c2oc3cc(F)cc(F)c3c(=O)c2O)cc(OC)c1OC | 5.9 µM | 100% | 103% | 95% | 68% | – | – | –
COc1cc(OC)cc(-c2oc3ccccc3c(=O)c2O)c1 | 12.4 µM | 74% | 72% | 133% | 109% | – | – | –
O=c1c(O)c(-c2cc(O)c(O)c(O)c2)oc2cc(O)cc(O)c12 [MYRICETIN] | 13.1 µM | 119% | 114% | 110% | 121% | – | – | –
O=c1c(O)c(-c2cc(O)c(O)c(O)c2)oc2ccccc12 | 7.7 µM | 94% | 89% | 110% | 109% | – | – | –
O=c1c(O)c(-c2ccc(O)cc2)oc2cc(F)ccc12 | 8.4 µM | 129% | 64% | 32% | 3% | – | – | –
COc1ccc(-c2oc3ccccc3c(=O)c2O)cc1OC [3-HYDROXY-3',4'-DIMETHOXYFLAVONE] | 12.3 µM | 63% | 81% | 61% | 56% | – | – | –
COc1cc(-c2oc3ccc(F)cc3c(=O)c2O)cc(OC)c1OC | 3.3 µM | 91% | 75% | 14% | 5% | – | – | –
COc1ccc(-c2oc3ccccc3c(=O)c2O)cc1 | 30.5 µM | 71% | 61% | 127% | 115% | – | – | –
O=c1c(O)c(-c2ccc(O)c(O)c2)oc2cc(F)cc(F)c12 | 16.3 µM | 116% | 86% | 61% | 22% | – | – | –
COc1ccc(-c2oc3cc(F)ccc3c(=O)c2O)cc1OC | > 40 µM | 129% | 120% | 78% | 70% | – | – | –
O=c1c(O)c(-c2ccc(O)cc2)oc2cc(O)cc(O)c12 [KAEMPFEROL] | > 40 µM | 128% | 131% | 33% | 37% | – | – | –
O=c1c(O)c(-c2ccc(O)cc2)oc2cc(F)cc(F)c12 | 28.7 µM | 136% | 96% | 77% | 33% | – | – | –
COc1cc(-c2oc3ccccc3c(=O)c2F)cc(OC)c1OC | > 40 µM | 110% | 125% | 63% | 63% | 46% | 18% | 48%
COc1ccc(-c2oc3cc(F)cc(F)c3c(=O)c2O)cc1 | 15.8 µM | 115% | 111% | 85% | 66% | – | – | –
O=c1c(O)c(-c2ccc(O)c(O)c2)oc2cc(O)ccc12 [FISETIN] | 25.9 µM | 109% | 101% | 51% | 44% | – | – | –
COc1ccc(-c2oc3cc(F)cc(F)c3c(=O)c2O)cc1OC | 7.4 µM | 110% | 94% | 78% | 88% | – | – | –
COc1ccc(-c2oc3cc(F)ccc3c(=O)c2O)cc1 | 7.1 µM | 112% | 104% | 70% | 62% | – | – | –
